The results in this text go back to PMC10763849 (Journal of Enzyme Inhibition and Medicinal Chemistry, 2023).

This series has as its system HCT116 (KRAS(mut)/p53(wt)) cells xenograft. The series is described as follows: In vivo anti-tumour activity, HCT116 xenograft. The following applies: i.p. 10 mg/kg, every 3 d, five times; for body weight changes: BALB/c nude mice; for tumour volume compared with the vehicle group: HCT116 xenograft. Details: species or system BALB/c nude mice. The gist of the method: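 Six-week-old BALB/c nude mice received 1 × 10^7 HCT116 cells in 200 µL subcutaneously in the right flank. At 80–120 mm3, mice were randomised into four groups of 5. They were dosed i.p. in PBS pH 7.4 (0.2 ml) every 3 days ×5: vehicle or test compound at 1, 10 or 20 mg/kg; a second study used 10 mg/kg with reference inhibitors. Tumour volume was (min² × max)/2, with body weight recorded; mean ± SD.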

The structures appear in SMILES notation.

Take `O=C(CCCCCCC(=O)Nc1ccccc1)NO` [SAHA, Vorinostat]: the body weight changes result is given as “stable trend” and the “tumour volume compared with the vehicle group” value is recorded as “smaller than that of the vehicle group”.

In the case of `CN1CCN(Cc2ccc(Nc3ncc(Cl)c(Nc4ccccc4S(=O)(=O)N(C)C)n3)cc2)CC1` [TP0903], the body weight changes result was “stable trend” and the “tumour volume compared with the vehicle group” value was “smaller than that of the vehicle group”.
